Source: PMC4635973 (Journal of medicinal chemistry, 2015)
“Also recorded” adds a separate entry of the source.

T1: activin A/ActRIIA-ECD complex binding to ALK4-ECD-Fc (Homo sapiens, UniProt P08476)
T1 sequence (P08476 311-426): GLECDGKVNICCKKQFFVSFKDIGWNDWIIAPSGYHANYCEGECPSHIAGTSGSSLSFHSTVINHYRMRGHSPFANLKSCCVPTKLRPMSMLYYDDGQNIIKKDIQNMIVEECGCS

T2: myostatin/ActRIIA-ECD complex binding with ALK4-ECD-Fc (Homo sapiens, UniProt O14793)
T2 sequence (O14793 267-375): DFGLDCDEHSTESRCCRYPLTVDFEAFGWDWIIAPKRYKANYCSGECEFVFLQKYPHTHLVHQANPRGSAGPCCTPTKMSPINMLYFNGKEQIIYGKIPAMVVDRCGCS

T3: activin A binding to ActRIIA-ECD-Fc (Homo sapiens, UniProt P08476)
T3 sequence (P08476 311-426): T1 sequence (P08476 311-426)

B1: inhibin A: Purified inhibin A, naturally occurring activin antagonist, positive control in ovary culture (protein, UniProt P05111 233-366; P08476 311-426, looked up)
Inhibin alpha chain: STPLMSWPWSPSALRLLQRPPEEPAAHANCHRVALNISFQELGWERWIVYPPSFIFHYCHGGCGLHIPPNLSLPVPGAPPTPAQPYSLLPGAQPCCAALPGTMRPLHVRTTSDGGYSFKYETVPNLLTQHCACI
Inhibin beta A chain: T1 sequence (P08476 311-426)

Key:
[1] = test system: activin A-mediated ovarian cell proliferation; assay: Ovary ex vivo culture and BrdU assay; format: cell-based, mouse; conditions: 1 nM activin A, ovaries of 4-day-old CD1 mice, 4 days
Procedure, shortened: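 Ovaries from 4-day-old CD1 mice were cultured on 0.4-µm membrane inserts in DMEM/F12 with 0.03% BSA for 4 days. Treatments: 1 nM activin A with DMSO, 200 µM test compound, 4 nM Fst288 or 8 nM inhibin A. Then 10 µM BrdU for 24 h. Genomic DNA (150 ng, heat-denatured) was dot-blotted, probed with anti-BrdU and HRP secondary, detected by ECL and quantified by densitometry. Three independent experiments; one-way ANOVA with Tukey test.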

[2] = target: T1, activin A/ActRIIA-ECD complex binding to ALK4-ECD-Fc; assay: Blitz competition binding: activin A/ActRIIA-ECD complex with ALK4-ECD-Fc; conditions: 25 µM compound, complex 1.6 µM
Procedure, shortened: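 ALK4-ECD-Fc (50 ng/mL) was immobilized on a protein A Blitz biosensor for 120 s. Activin A and ActRIIA-ECD were premixed 1:2 molar, final 1.6 µM in PBS. The sensor was dipped into this complex with solvent or test compound (0.4, 1.6, 6.25, 25 µM) for 120 s association, then 120 s dissociation in PBS. Real-time wavelength shift recorded.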

[3] = target: T2, myostatin/ActRIIA-ECD complex binding with ALK4-ECD-Fc; assay: Blitz competition binding: myostatin/ActRIIA-ECD complex with ALK4-ECD-Fc; conditions: 25 µM compound
Procedure, shortened: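 Myostatin and ActRIIA-ECD were premixed 1:2 molar, final 1.6 µM in PBS. Binding was to ALK4-ECD-Fc immobilized on a protein A Blitz biosensor (50 ng/mL, 120 s). Sensor dipped into complex with solvent or 25 µM test compound; 120 s association, 120 s dissociation in PBS. Wavelength shift recorded.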

ovariectomized mice = assay: Kidney and liver histology and behavior of treated ovariectomized mice; format: in vivo, mouse
Procedure, shortened: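 Ovariectomized 12-week-old CD1 mice received s.c. vehicle or 60 mg/kg test compound twice daily for 2 days (4 doses). Kidney and liver were fixed in Modified Davidson's fixative for 5 days at 4 °C, embedded in paraffin and stained with H&E.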

[4] = test system: myostatin signaling in the −338FSHβ-Luc LβT2 cell line; assay: −338FSHβ-Luc LβT2 cell luciferase assay; format: cell-based, mouse; conditions: −338FSHβ-Luc LβT2 luciferase assay
Procedure, shortened: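 Stably transfected −338FSHβ-Luc LβT2 cells (5 × 10^4/well) were treated for 6 h at 37 °C in serum-free, phenol red-free DMEM-F12 with 1% P/S. Treatments: 0.2 nM activin A or 0.2 nM myostatin with DMSO or a test-compound dilution series. Luciferase measured in lysates. Triplicates in three experiments. IC50 from sigmoidal variable-slope fit, reported as means ± SD.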

[5] = test system: activin A-stimulated FSHβ promoter activation in −338FSHβ-luc LβT2 cells; assay: −338FSHβ-Luc LβT2 cell luciferase assay; format: cell-based; conditions: Mus musculus, 6 h, read-out: IC50 for activin A (selectivity test)
[6] = test system: activin-stimulated FSH in ovariectomized mice; assay: Serum FSH in ovariectomized mice; format: in vivo, mouse; conditions: 15 mg/kg s.c. every 12 h, 4 doses
Procedure, shortened: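 Ovariectomized 12-week-old CD1 mice received s.c. test compound (15, 30 or 60 mg/kg) or vehicle (TBS or DMSO) twice daily for 2 days (4 doses). Fst288 control: 200 µg/kg, 3 doses. Serum FSH was measured by ELISA (sensitivity 0.35mIU/mL, 450 nm) as % of vehicle mean. 5–7 mice per group, 10 controls; one-way ANOVA with Tukey test.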

[7] = target: T3, activin A binding to ActRIIA-ECD-Fc; assay: Blitz competition binding: activin A with ActRIIA-ECD-Fc; conditions: 25 µM compound, activin A 1.6 µM
Procedure, shortened: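 Protein A biosensor (Blitz) loaded with ActRIIA-ECD-Fc, then dipped into activin A (final 1.6 µM) with solvent control or a single 25 µM test compound. Association was 120 s and dissociation 120 s in PBS. Real-time wavelength shift recorded.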

Molecule	Inhibition of exogenous activin A-mediated ovarian cell proliferation (BrdU) ([1]; 200 µM compound)	Antagonism of activin A/ActRIIA-ECD complex binding with ALK4-ECD-Fc [2]	Blocking of myostatin/ActRIIA complex binding with ALK4 [3]	Histopathology of the kidney and liver tissue (H&E) (ovariectomized mice; 60 mg/kg s.c. twice daily, 4 doses, ovariectomized mice)	Behavior after injection (ovariectomized mice; s.c. injection, ovariectomized mice)	Adverse effects in efficacy studies (ovariectomized mice; treated mice, efficacy studies)	Selectivity, IC50 for activin A versus IC50 for myostatin [4] [fold]	IC50 [5] [µM]	Effect on serum FSH levels compared with control [6]	Interference with activin A binding with ActRIIA-ECD-Fc [7]	Inhibition of exogenous activin A-mediated ovarian cell proliferation (BrdU) ([1]; 8 nM)
CC(C)(O)C#Cc1ccc(CN2CCC[C@@H](CCC(=O)N3CCOCC3)C2)s1 [NUCC-474]	only partially inhibited										
CCn1c(-c2cccnc2)nc2cc(NC(=O)COC)cc(C(=O)NCc3ccccc3)c21 [NUCC-555]	completely inhibited	nearly complete antagonist; also recorded: completely blocked	no blocking activity	unchanged	normal behavior	No adverse effects	~10	5.37 ± 4.01	no significant effect	weakly interfere	
B1											completely inhibited
